Experimental data taken from paper PMC3041652 (Arteriosclerosis, thrombosis, and vascular biology, 2011).

Legend:
[1] = tested on: elastinolytic activity in brachiocephalic atherosclerotic lesions; assay: Elastinolytic in situ zymography of brachiocephalic artery lesions; assay type: biochemical, mouse
Summary of the method: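 Brachiocephalic lesion sections came from apoE-knockout mice fed a high-fat diet for 12 weeks. They were incubated with a fluorescently quenched elastin substrate in incubation buffer alone or with added 100 nmol/L test compound, 20 mmol/L EDTA or 1 μmol/L reference MMP inhibitor. Elastinolytic activity was read as green fluorescence.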

mouse MMP-12 = mouse MMP-12 (Mus musculus, UniProt P34960); assay: Inhibition of mouse MMP-12; assay type: biochemical
[2] = tested on: apoE-knockout mice atherosclerotic plaques; assay type: in vivo, mouse
Summary of the method: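 ApoE-null mice (71% C57BL/6, 29% 129 background), both sexes, fed a high-fat diet for 8 weeks. They then received subcutaneous interscapular osmotic minipumps of test compound at 4.6 mg/kg body weight per day in sterile PBS (n=23) or PBS alone (n=27), with the diet continued 4 weeks. Brachiocephalic artery, proximal aorta, descending aorta and heart were analysed histologically. Apoptosis and calcification were scored by immunohistochemistry; calcification area was normalised to lesion area; mean±SEM.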

[3] = tested on: monocyte/macrophage invasion; assay: In vivo subcutaneous sponge monocyte/macrophage invasion assay; design: species or system C57Bl/6;Sv129 mice
Summary of the method: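 Male C57Bl/6;Sv129 mice carrying multiple subcutaneous sponges were infused by osmotic minipump with test compound (n=7) or PBS (n=7). Sponges were retrieved and either used to isolate monocytes/macrophages or formalin-fixed for histology of proliferation and apoptosis.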

[4] = tested on: mouse monocyte-derived macrophages; assay: In vitro proliferation of monocyte-derived macrophages; assay type: cell-based; details: 100 nmol/L
[5] = tested on: rabbit granuloma foam-cell macrophages; assay: In vitro serum starvation-induced apoptosis of foam-cell macrophages; assay type: cell-based
other MMPs [6] = tested on: other MMPs
[7] = tested on: mouse smooth muscle cells; assay: FasL-induced apoptosis of smooth muscle cells; assay type: cell-based; details: untreated cells 78±29; unchanged
N-cadherin = N-cadherin Western blotting in macrophages treated with active MMP-12; assay type: cell-based
human MMP-12 = details: read-out: Ki against human MMP-12; cited from earlier work
[8] = Plasma concentration of inhibitor after osmotic minipump infusion; assay type: in vivo, apoE-knockout mice
Summary of the method: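 ApoE-knockout mice on a high-fat diet (n=6) received test compound at 4.6 mg/kg body weight per day by osmotic minipump. MMP inhibitory activity in plasma was measured with a fluorogenic substrate, and inhibitor concentration was derived from a calibration inhibition curve. Intact compound in plasma extracts was confirmed by micro-HPLC coupled to mass spectrometry.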

[9] = Body weight and plasma lipids after 4 weeks of infusion; assay type: in vivo, apoE-knockout mice; details: 4.6 mg/kg per day for 4 weeks
other MMPs [10] = details: cited from earlier work
[11] = tested on: mouse monocyte-derived macrophages; assay: In vitro serum starvation-induced apoptosis of macrophages; assay type: cell-based
[12] = compared with active MMP-12 alone, 100 nmol/L

mouse MMP-12, sequence (P34960 110-473): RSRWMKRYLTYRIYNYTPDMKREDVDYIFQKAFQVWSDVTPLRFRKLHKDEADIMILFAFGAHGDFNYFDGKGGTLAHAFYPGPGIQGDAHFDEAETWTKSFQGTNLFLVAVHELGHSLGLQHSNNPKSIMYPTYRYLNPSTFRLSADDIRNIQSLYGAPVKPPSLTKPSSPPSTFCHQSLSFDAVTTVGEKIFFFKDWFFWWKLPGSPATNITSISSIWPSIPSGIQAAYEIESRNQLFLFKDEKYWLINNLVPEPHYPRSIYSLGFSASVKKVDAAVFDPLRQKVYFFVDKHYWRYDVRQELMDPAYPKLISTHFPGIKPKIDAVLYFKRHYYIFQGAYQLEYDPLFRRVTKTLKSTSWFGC

CNC(=O)[C@H](Cc1ccccc1)NC(=O)[C@H](CC(C)C)[C@H](CSc1cccs1)C(=O)NO [BB94, reference compound]
reduction of elastinolytic activity ([1]; 1 μmol/L): 95±4%

O=C(O)CN(CCN(CC(=O)O)CC(=O)O)CC(=O)O [EDTA, reference compound]
reduction of elastinolytic activity ([1]; 20 mmol/L): 94±5%

NC(=O)[C@H](CCC(=O)O)NC(=O)[C@H](CCC(=O)O)NC(=O)[C@H](Cc1cc(-c2ccc(-c3cccc(Cl)c3)cc2)no1)CP(=O)(O)c1ccc(Br)cc1 [RXP470.1]
Ki (mouse MMP-12): 4 nM | reduction of atherosclerotic plaque cross-sectional area ([2]; at 4 different vascular sites, male and female mice, Western diet): approximately 50% | frequency of intraplaque macrophage apoptosis ([2]; baseline 15.3±3.0%): 18.1±5.8% | reduction in apoptotic frequency, cleaved PARP-1 immunohistochemistry ([2]; brachiocephalic artery plaques): 57% | reduction in apoptotic frequency, pyknotic/fragmented nuclei ([2]; brachiocephalic artery plaques): 43% | reduction of the number of ISEL-positive macrophages ([2]; brachiocephalic artery plaques, P<0.05): 42% | increase of smooth muscle cell:macrophage ratio ([2]; brachiocephalic artery, P<0.05): 33% | smooth muscle cells as a proportion of all plaque cells ([2]; brachiocephalic artery, control 31±3%, P<0.05): 41±3% | percentage of macrophages of plaque cells ([2]; brachiocephalic artery, control 42±1%, P<0.01): 36±2% | area of calcification normalized to lesion area ([2]; control 5.9±2.2%): 0.8±0.6% | percentage of proliferating macrophages in brachiocephalic plaques, Ki67 ([2]; control 14.8±3.1%): 13.6±2.2% | necrotic core size, percentage of total plaque area ([2]; control 24±2%): 13±3% | number of lesions showing elastin fragmentation ([2]; control 37%, P<0.05): 8% | increase in collagen content of lesions ([2]; did not reach statistical significance): 26% | minimum cap thickness ([2]; no inhibitor 8.7±1.0, baseline 10.2±1.5): 16.4±2.2 μm | lesion size, brachiocephalic artery ([2]; treated mice, at commencement of drug administration 147±32): 153±31 ×10^3 μm^2 | total elastin content of plaques ([2]; vs control): no difference | endothelial coverage over plaques ([2]; vs control mice): no differences | expression of vascular cell adhesion molecule-1 and MCP-1 and -2 ([2]; vs control mice): no difference | reduction in the number of mice with any detectable atherosclerotic lesion, thoracic aorta ([2]; vs controls): 70% | reduction in the number of plaques containing buried fibrous layers ([2]; vs controls): 65% | reduction of plaque cross-sectional area, brachiocephalic artery ([2]; vs controls after 12 weeks of high-fat feeding, P<0.05): 44% | decrease in the area of calcification normalized to lesion area ([2]; vs controls, P<0.01): 86% | reduction in lesion necrotic core size ([2]; vs controls, P<0.05): 46% | reduction in plaque area, aortic sinus ([2]; vs controls, P<0.05): 37% | reduction in plaque area, proximal aorta ([2]; vs controls, P<0.05): 61% | reduction in plaque size, thoracic aorta ([2]; vs controls, P<0.05): 88% | reduction in the incidence of calcification in lesions ([2]; vs controls, P<0.05): 72% | proliferative rate of sponge macrophages ([3]; control 4.0±1.1%): 5.6±1.6% | apoptotic cells in sponges ([3]; mouse, in vivo): no apoptotic cells were detected | reduction of invasive capacity of monocyte/macrophages ([3]; vs controls, P<0.01): 48% | macrophage proliferation ([4]; absence of added active MMP-12, control 36±5%): 46±13% | macrophage proliferation ([4]; presence of added active MMP-12, MMP-12 alone 46±2%): 39±12% | inhibition of apoptosis [5, 12]: 91% | apoptotic rate relative to control cells ([5]; no added MMP-12): significantly reduced | in vitro selectivity for MMP-12 over other MMPs (other MMPs [6]): greater than 100 fold | reduction of elastinolytic activity ([1]; 100 nmol/L, P<0.05): 74% | elastinolytic activity, fluorescence of total plaque area ([1]; 100 nmol/L, incubation buffer alone 4.1±0.5%): 1.1±0.3% | rate of FasL-induced apoptosis [7]: 70±29 ×10^4 ALU | effect on reduction of full-length N-cadherin expression by active MMP-12 (N-cadherin; coincubation with active MMP-12): reversed | formation of the cleaved fragment of N-cadherin (N-cadherin; in the presence of active MMP-12): negated | Ki (human MMP-12): 0.2 nM | form observed in plasma of infused mice (mass spectroscopy fingerprint analysis) [8]: intact form | tolerability [9]: well tolerated | body weight ([9]; control 35.7±1.2 g): 36.2 ± 0.9 g | less potent against other MMPs than against human MMP-12 (other MMPs [10]): 2 to 4 orders of magnitude | inhibition of apoptosis [11, 12]: 91% | apoptotic rate relative to control cells ([11]; no added MMP-12): significantly reduced
